The target in assay [1] is T1, Serine beta-lactamase-like protein LACTB, mitochondrial (Mus musculus) (UniProt Q9EP89).
T1 sequence (whole entry): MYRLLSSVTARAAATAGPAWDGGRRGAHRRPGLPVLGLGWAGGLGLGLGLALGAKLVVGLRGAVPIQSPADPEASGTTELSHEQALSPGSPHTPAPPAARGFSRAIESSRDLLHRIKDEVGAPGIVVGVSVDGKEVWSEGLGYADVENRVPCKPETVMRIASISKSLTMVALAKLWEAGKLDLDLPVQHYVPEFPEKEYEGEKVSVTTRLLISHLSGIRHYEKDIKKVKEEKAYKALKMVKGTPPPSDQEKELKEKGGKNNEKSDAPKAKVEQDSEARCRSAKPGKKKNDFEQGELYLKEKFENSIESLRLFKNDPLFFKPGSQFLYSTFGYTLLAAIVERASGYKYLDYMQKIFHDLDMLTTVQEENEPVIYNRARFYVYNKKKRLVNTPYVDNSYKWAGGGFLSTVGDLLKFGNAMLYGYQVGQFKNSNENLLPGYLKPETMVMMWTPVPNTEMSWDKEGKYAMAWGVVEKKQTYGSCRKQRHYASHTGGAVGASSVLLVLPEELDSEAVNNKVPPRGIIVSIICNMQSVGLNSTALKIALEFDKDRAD
As to conditions: Neuro2a, 3 nM.

The target of assay [2] is T2, Monoacylglycerol lipase ABHD6 (Mus musculus) (UniProt Q8R2Y0).
T2 sequence (whole entry): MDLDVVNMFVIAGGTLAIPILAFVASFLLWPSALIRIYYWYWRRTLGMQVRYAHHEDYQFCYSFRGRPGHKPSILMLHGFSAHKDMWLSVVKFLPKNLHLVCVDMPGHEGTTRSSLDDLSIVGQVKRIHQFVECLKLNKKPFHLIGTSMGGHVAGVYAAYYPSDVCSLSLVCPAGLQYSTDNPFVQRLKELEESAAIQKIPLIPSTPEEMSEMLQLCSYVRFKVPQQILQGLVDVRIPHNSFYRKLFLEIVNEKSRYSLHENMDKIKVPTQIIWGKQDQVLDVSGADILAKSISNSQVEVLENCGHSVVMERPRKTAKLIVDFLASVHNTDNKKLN
Nature of the assay: Inhibition of ABHD6 in FP-rhodamine-labelled mouse brain membrane at 1 nM preincubated for 30 mins followed by FP-rhodamine labelling measured after 30 mins by gel-based competitive ABPP assay. The class given is tissue-based. The procedure, abridged:
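Mouse brain membrane proteome (1 mg/mL) preincubated with compound for 30 min at 37 °C, then labelled with FP-rhodamine or HT-01 (1 μM final) for 30 min at 37 °C. Quenched in SDS loading buffer, run on 10% SDS-PAGE and scanned for in-gel fluorescence. Bands assigned by gel migration.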

The target in assay [3] is T3, sn-1-specific diacylglycerol lipase ABHD11 (Mus musculus) (UniProt Q8K4F5).
T3 sequence (whole entry): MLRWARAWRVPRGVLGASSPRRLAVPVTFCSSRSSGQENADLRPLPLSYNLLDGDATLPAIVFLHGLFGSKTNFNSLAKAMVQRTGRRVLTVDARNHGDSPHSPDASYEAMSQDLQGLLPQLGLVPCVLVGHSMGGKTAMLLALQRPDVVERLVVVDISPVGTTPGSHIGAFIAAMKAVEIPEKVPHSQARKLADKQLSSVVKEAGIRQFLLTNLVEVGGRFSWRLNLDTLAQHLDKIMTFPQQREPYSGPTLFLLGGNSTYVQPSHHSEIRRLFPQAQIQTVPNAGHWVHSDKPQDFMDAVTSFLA
As to conditions: Neuro2a, 3 nM.

The target in assay [4] is T4, Diacylglycerol lipase-beta (Mus musculus) (UniProt Q91WC9).
T4 sequence (whole entry): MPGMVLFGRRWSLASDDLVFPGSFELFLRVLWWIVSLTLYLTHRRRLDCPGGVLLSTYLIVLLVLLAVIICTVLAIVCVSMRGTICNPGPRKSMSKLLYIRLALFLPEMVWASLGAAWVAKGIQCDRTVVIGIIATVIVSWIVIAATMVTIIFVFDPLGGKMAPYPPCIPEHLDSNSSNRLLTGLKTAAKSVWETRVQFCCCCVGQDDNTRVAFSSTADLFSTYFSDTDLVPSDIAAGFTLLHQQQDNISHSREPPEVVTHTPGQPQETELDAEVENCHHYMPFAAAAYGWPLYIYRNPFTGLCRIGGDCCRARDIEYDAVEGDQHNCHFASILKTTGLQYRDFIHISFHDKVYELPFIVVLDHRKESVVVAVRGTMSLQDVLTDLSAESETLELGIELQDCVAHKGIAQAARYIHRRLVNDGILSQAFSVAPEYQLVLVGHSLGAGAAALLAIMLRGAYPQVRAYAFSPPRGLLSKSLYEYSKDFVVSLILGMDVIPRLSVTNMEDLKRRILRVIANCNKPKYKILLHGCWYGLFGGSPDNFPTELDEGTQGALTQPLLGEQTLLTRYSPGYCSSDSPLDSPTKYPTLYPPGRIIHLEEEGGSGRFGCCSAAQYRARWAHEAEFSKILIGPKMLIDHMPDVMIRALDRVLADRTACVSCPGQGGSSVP
Particulars: Neuro2a, 3 nM.

The target in assay [5] is T5, Neutral cholesterol ester hydrolase 1 (Mus musculus) (UniProt Q8BLF1).
T5 sequence (whole entry): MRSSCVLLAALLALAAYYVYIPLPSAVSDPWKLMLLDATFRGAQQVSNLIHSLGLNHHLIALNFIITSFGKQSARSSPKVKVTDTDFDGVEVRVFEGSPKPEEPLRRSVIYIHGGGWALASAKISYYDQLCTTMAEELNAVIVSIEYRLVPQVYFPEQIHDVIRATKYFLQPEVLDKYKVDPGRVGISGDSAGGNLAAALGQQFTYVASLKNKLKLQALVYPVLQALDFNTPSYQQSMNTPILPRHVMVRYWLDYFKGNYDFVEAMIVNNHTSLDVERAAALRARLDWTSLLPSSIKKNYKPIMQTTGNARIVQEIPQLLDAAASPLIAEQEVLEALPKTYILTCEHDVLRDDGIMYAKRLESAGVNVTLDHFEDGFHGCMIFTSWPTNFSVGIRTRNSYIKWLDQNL
Particulars: Neuro2a, 3 nM.

The target in assay [6] is T6, Protein phosphatase methylesterase 1 (Mus musculus) (UniProt Q8BVQ5).
T6 sequence (whole entry): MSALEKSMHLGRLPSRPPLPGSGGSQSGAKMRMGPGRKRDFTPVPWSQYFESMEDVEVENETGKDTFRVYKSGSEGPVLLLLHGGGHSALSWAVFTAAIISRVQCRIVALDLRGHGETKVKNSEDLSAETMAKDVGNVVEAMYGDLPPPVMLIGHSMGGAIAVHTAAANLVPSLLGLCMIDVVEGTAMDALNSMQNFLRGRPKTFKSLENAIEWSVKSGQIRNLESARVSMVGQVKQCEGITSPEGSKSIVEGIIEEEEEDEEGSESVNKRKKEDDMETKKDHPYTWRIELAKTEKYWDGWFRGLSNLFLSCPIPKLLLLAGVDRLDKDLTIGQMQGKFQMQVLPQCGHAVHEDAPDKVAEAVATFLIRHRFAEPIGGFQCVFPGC
Particulars: Neuro2a, 3 nM.

Molecules are shown by their SMILES. Some results are limits rather than exact numbers.

A word on the inhibition: it is how much of the control response was suppressed. Lower therefore signals a weak effect. With `O=C(c1cccc(-c2ccc(-c3cn(C(=O)N4CCCCC4c4ccccc4)nn3)cc2)c1)N1CCCCC1` (racemic), the inhibition is under 50% in assay [1]; 51% in assay [2]; under 50% in assay [3]; under 50% in assay [4]; under 50% in assay [5]; under 50% in assay [6].

Take `O=C(O)c1cccc(-c2ccc(-c3cn(C(=O)N4CCCCC4Cc4ccccc4)nn3)cc2)c1` (racemic): the inhibition was under 50% in assay [1]; 62% in assay [2]; under 50% in assay [3]; under 50% in assay [4]; under 50% in assay [5]; under 50% in assay [6].

As to `O=C(N1CCCCC1c1ccccc1)n1cc(-c2ccc(-c3cccc(CO)c3)cc2)nn1` (racemic), the inhibition is under 50% in assay [1]; 29% in assay [2]; under 50% in assay [3]; under 50% in assay [4]; under 50% in assay [5]; under 50% in assay [6].

These data come from ChEMBL document CHEMBL3259629, “Discovery and optimization of piperidyl-1,2,3-triazole ureas as potent, selective, and in vivo-active inhibitors of α/β-hydrolase domain containing 6 (ABHD6)” (J Med Chem, 2013).
